Compound activity deposited in PubChem by several laboratories.
OX1R antag-1: human HCRTR1 antagonism | O43613 | CHO/OX1R cells, Fluo-8 calcium fluorescence, orexin A | inhibition, % at 5 µM | hit rate 0.43% among 330,000 | AID 434989;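 active = inhibition above its plate's threshold, mean inhibition of all tested compounds on the plate plus 3 SD, cut at about 37% in these data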;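 note: 0% = orexin A challenge wells and 100% = SB-334867-A antagonist wells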
Target sequence (O43613 whole entry, looked up): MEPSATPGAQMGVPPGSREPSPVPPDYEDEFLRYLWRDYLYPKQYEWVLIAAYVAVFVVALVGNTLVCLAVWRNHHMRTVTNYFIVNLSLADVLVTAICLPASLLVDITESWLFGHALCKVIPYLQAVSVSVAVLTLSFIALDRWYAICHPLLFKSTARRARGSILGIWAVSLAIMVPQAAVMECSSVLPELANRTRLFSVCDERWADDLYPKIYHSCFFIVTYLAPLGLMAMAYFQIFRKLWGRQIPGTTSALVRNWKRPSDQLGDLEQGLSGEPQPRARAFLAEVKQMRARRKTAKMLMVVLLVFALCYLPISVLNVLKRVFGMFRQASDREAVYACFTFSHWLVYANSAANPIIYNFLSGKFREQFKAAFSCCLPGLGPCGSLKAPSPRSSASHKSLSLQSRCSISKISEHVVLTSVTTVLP
CHO parental Ca: counter-screen for OX1R antagonists: effect in parental CHO cells; parental CHO-K1, ATP-induced calcium, Fluo-8 fluorescence; inhibition, % at 5.6 µM; hit rate 0.63% among 330,000;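 active = inhibition above that plate's mean sample inhibition plus 3 SD, cut at about 26% in these data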;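 note: 0% = ATP-challenged DMSO wells and 100% = DMSO wells without ATP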
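material = parental CHO cells | also added = ATP as calcium-mobilizing challenge | dosing = single point at 5.6 µM | detection = intracellular calcium via Fluo-8 no-wash fluorescent dye | read-out = % inhibition | benchmarks = low control ATP plus DMSO, high control DMSO only | repeats = one well per compound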
EP2 mod: EP2 receptor (human) modulation; induction, % at 25 µM; EP2-expressing cells, cAMP HTRF FRET, PGE2 co-stimulation; P43116; hit rate 0.83% among 260,000;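 active = compounds whose cAMP rise, as percent of the full-agonist control response, exceeds 60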;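 note: rat C6 glioma line stably carrying human EP2 under a CMV promoter; the protocol text gives 20 µM as final concentration; 100% = response of wells given 1 µM PGE2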
OX1R antag-2: blocks the human orexin 1 receptor; AID 485270; O43613; hit rate 1.8% among 330,000; inhibition, % at 6.6 µM; OX1R-expressing cells, FRET antagonist read-out; in the data active = inhibition mostly above about 38%, no sharp cut-off; inactive = mostly below about 40%;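 note: 0% = agonist challenge alone and 100% = reference antagonist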
GPR7 antagonist: human neuropeptides B/W receptor 1 antagonism. P48145. GPR7-expressing cells, fluorescence antagonist assay. AID 1861. inhibition, % at 4.4 µM. hit rate 1.1% among 290,000; in the data active = inhibition above about 16%, passing the limit was not always enough;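 note: cells stimulated with the agonist NPW; 0% = agonist with vehicle and 100% = vehicle without agonist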
Target sequence (P48145 whole entry, looked up): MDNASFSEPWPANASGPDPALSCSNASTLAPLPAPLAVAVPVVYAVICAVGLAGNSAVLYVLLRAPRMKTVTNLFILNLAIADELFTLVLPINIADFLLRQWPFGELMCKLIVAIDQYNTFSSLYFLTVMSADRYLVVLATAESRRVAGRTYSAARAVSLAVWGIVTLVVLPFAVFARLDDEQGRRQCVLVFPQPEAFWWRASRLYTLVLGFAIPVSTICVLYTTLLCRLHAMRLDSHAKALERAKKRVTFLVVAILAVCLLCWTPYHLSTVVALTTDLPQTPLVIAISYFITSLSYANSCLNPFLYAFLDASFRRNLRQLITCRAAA
PGE2 EP2 inh: blocks the human prostaglandin E2 receptor EP2; P43116; hit rate 0.52% among 260,000; AID 1422; C6 glioma cells expressing human EP2, cAMP TR-FRET; cells stimulated with saturating PGE2; inhibition, % at 25 µM;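 active = percent inhibition above 40 after rounding to a whole number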;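 note: rat C6 glioma host cells with rolipram phosphodiesterase inhibitor present; the protocol text gives 20 µM as final concentration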
GPR7 antag conf: human GPR7 antagonism, confirmation assay; shares compounds with GPR7 antagonist; GPR7-expressing cells, calcium fluorescence antagonist mode; inhibition, % at 4.4 µM; hit rate 52% among 2,400; AID 1952; in the data active = inhibition above about 24%;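 note: stimulated with the GPR7 agonist NPW; 0% = agonist plus vehicle and 100% = vehicle alone without agonist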
MCHR1 antagonist: antagonizes human MCHR1, a GPR7 antagonist counter-screen; MCHR1-expressing cells, fluorescence antagonist assay; shares compounds with GPR7 antagonist; inhibition, % at 4.4 µM; hit rate 62% among 2,400; in the data active = inhibition above about 22%;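 note: 0% = vehicle with agonist and 100% = vehicle without agonist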
* hit, by the source's call; . = not tested or not shown. Only some compounds are listed: those with a hit (about 3.7% of all), similar ones and a draw of the others.

SMILES	OX1R antag-1	CHO parental Ca	EP2 mod	OX1R antag-2	GPR7 antagonist	PGE2 EP2 inh	GPR7 antag conf	MCHR1 antagonist
COc1ccc(CN(C)C(=O)c2[nH]c(C)c(C(C)=O)c2C)c(OC)c1OC	0.7	1.4	.	16.0	21.1*	.	-7.7	11.0
Cc1ccc(N(C(=O)CNC(=O)c2ccco2)C(C(=O)NC2CCCC2)c2cccnc2)cc1 (stereo unspecified)	-44.0	-9.3	.	15.9	5.1	.	.	.
CC(C)CNc1ncnc2c1cnn2Cc1ccccc1Cl	-16.3	-17.2	.	2.9	38.3*	.	35.7*	24.1*
CCCC(=O)Nc1cccc(-c2cn3cccnc3n2)c1	-19.7	-9.3	-25.5	11.1	67.9*	5.6	7.5	4.8
CN(C)C(=O)CSc1nnc(Cc2ccccc2)n1Cc1ccco1	-30.3	-28.9	3.5	12.2	-18.1	1.9	.	.
COC(=O)C1=C(C)NC(=O)C1(NC(=O)c1ccncc1)C(F)(F)F (stereo unspecified)	6.2	-1.5	10.1	14.6	-9.6	7.9	.	.
COc1ccc(Cl)cc1N(C(=O)c1ccco1)C(C(=O)NC1CCCC1)c1cccnc1 (stereo unspecified)	-12.5	-25.7	.	14.7	23.2*	.	9.2	2.1
CC(C)c1ccc(NC2CCCN(C(=O)CC3CCCC3)C2)cc1 (stereo unspecified)	19.0	-7.7	.	3.2	35.2*	.	30.2*	26.9*
CC1(c2ccc(OC(F)F)cc2)NC(=O)N(CC(=O)Nc2ccc(OC(F)F)cc2)C1=O (stereo unspecified)	52.5*	35.8*	.	-5.0	86.4*	.	88.3*	86.5*
CCC(CN1CCN(C)CC1)NC(=O)Cc1csc(Nc2cccc(C)c2)n1 (stereo unspecified)	.	.	-69.8	.	.	8.8	.	.
CC(=O)c1ccc(C(=O)Nc2ccc3c(c2)C(=O)NC3=O)cc1	-8.1	3.9	.	9.2	22.2*	.	-11.2	5.8
COc1ccc(OC)c(N(C(=O)c2ccco2)C(C(=O)NC2CCCC2)c2cc(OC)c(OC)c(OC)c2)c1 (stereo unspecified)	-15.5	-16.4	.	29.9	31.8*	.	22.8	8.3
Cc1ccc(Cn2nnc(C(=O)Nc3cccc(C)c3C)c2N)cc1	37.1*	25.5	-51.4	3.1	60.6*	30.2	77.3*	75.3*
CC(=O)c1ccc(NC(=O)C2CC2c2ccccc2)cc1 (stereo unspecified)	5.2	-16.8	.	13.9	.	.	.	.
N#Cc1cc2c(=O)n3ccccc3nc2n(CC2CCCO2)c1=N (stereo unspecified)	.	.	.	.	-9.2	.	.	.
COc1ccc(CC(=O)NC(=S)Nc2ccc(S(=O)(=O)NC(C)(C)C)cc2)cc1	23.0	16.7	-7.1	4.5	48.7*	13.7	72.4*	69.8*
O=C(Nc1nnc(-c2ccco2)s1)C1CCCCC1	-18.5	2.1	-12.3	14.8	-8.5	24.1	.	.
COc1cccc([C@@H]2CC=C(C(=O)O)[C@H](c3ccccc3)N2S(=O)(=O)c2ccc(C)cc2)c1	-18.7	-14.1	.	24.4	.	.	.	.
O=S(=O)(NCCc1ccccc1)c1ccc(S(=O)(=O)N2CCCCC2)cc1	-14.7	0.8	-14.7	5.2	8.1	17.0	.	.
CCN1CCN(C(c2ccccc2OC)c2nnnn2C2CCCCC2)CC1 (stereo unspecified)	-22.6	-24.7	16.8	15.5	30.1*	13.3	6.7	8.1
CCOc1ccc(NCc2cc3cc(OC)ccc3[nH]c2=O)cc1	-13.3	1.3	-46.7	36.4	-13.5	12.7	.	.
O=c1c(-c2ccc(Cl)cc2)[n+]([O-])c2ccccc2n1OCc1ccccn1	-1.2	-4.1	-5.4	7.6	-3.9	5.3	.	.
CN(CC(=O)Nc1ccccc1Cl)C(=O)c1cccc(S(=O)(=O)N2CCN(c3ccc(F)cc3)CC2)c1	5.8	19.4	.	17.0	30.8*	.	24.4*	53.1*
O=C(c1cccc(OC2CCN(Cc3cccc(OCCO)c3)CC2)c1)N1CCCC1	-22.8	-14.7	.	5.7	-9.3	.	.	.
COc1ccc(C=O)cc1COc1ccc(C)cc1[N+](=O)[O-]	-16.1	-8.7	10.2	42.7	31.4*	10.1	27.5*	61.0*
SMILES	OX1R antag-1	CHO parental Ca	EP2 mod	OX1R antag-2	GPR7 antagonist	PGE2 EP2 inh	GPR7 antag conf	MCHR1 antagonist
COCCSc1ccccc1C(=O)Nc1ccc(S(=O)(=O)N2CCOCC2)cc1	.	.	.	.	-7.7	.	.	.
COc1cc(C2NC(=S)NC(c3ccccc3)=C2C(C)=O)cc(Cl)c1OCC(=O)O (stereo unspecified)	1.9	-7.1	23.7	2.3	-0.2	3.5	.	.
COc1ccc(N(CC(=O)NCc2ccc(Cl)cc2)S(=O)(=O)c2ccccc2[N+](=O)[O-])c(OC)c1	-4.4	-13.3	-1.9	26.2	37.4*	3.1	34.0*	37.6*
CC(C)(C)c1ccc(OCCOc2ccc(C(C)(C)C)cc2NC=O)c(NC=O)c1	41.3*	69.3*	-10.6	29.1	19.1*	16.9	29.1*	71.7*
O=C(/C=C/c1ccc([N+](=O)[O-])cc1)NCc1cccs1	-1.7	-3.9	-60.0	55.5	12.8	3.3	.	.
COc1ccc(NC(=O)CSc2nc3c(c(=O)n2-c2ccccc2OC)SCC3)cc1	-19.1	-4.7	0.6	3.2	-3.5	9.0	.	.
O=C(/C(N=Nc1cccc(C(F)(F)F)c1)=C(/O)c1cccs1)C(F)(F)F	-24.6	-16.5	-8.0	11.4	-10.7	6.9	.	.
Cc1ccc(-n2nnnc2SCC(=O)Nc2ccc3c(c2)OCCO3)cc1C	-21.9	-25.4	-61.8	27.3	21.4*	17.4	9.4	5.2
COc1cc(NC(=O)CSc2nnnn2Cc2ccccc2)cc(OC)c1	-13.9	-12.3	-69.3	21.6	13.3	2.4	.	.
CN1CCc2c(sc(N)c2C(=O)c2ccc(Cl)cc2)C1	-29.6	-5.1	.	-4.4	-15.0	.	.	.
CCC(C)Sc1nc2c(c(=O)[nH]1)C(c1cccs1)C1=C(CCCC1=O)N2 (stereo unspecified)	-26.4	-3.4	3.0	17.6	31.9*	5.3	25.0*	29.8*
Cc1ccccc1Oc1ncnc2oc(-c3ccccc3)cc12	-32.6	-32.6	24.1	22.4	28.6*	9.3	30.6*	16.6
O=C(Cn1cnc2c(nnn2Cc2ccccc2F)c1=O)N1CCN(c2ccccc2)CC1	-10.5	7.7	31.5	-1.4	-4.7	12.4	.	.
CC(=O)O/N=C(/c1nonc1N)N(C)C	-14.4	5.8	9.9	18.6	-8.8	6.0	.	.
COc1cc(C2c3[nH]c4ccccc4c3C[C@@H]3C(=O)N(Cc4ccco4)CC(=O)N23)cc(OC)c1OC (stereo partly specified)	-3.0	-14.8	.	11.6	16.7	.	.	.
COc1ccc2[nH]c3c(=O)n(CCCC(=O)NC4CCC(C)CC4)c(=S)[nH]c3c2c1 (stereo unspecified)	-2.3	-15.7	.	0.3	-1.7	.	.	.
CC1CN(CC(O)COC(c2ccc(Cl)cc2)c2ccc(Cl)cc2)CC(C)O1 (stereo unspecified)	-25.7	4.2	8.0	12.8	21.0*	7.0	8.9	40.2*
O=C(OCc1ccccc1)C1=NNC2C(=O)N(c3ccccc3)C(=O)C12 (stereo unspecified)	-2.1	-5.5	3.8	0.2	22.8*	4.7	-2.1	-5.8
CCc1nn(CC(=O)N2CCN(CC)CC2)c(=O)c2cc3sccc3n12	-25.7	-6.9	.	18.9	21.3*	.	-9.4	-2.6
